According to ChEMBL document CHEMBL1154137, “Monodictyochromes A and B, dimeric xanthone derivatives from the marine algicolous fungus Monodictys putredinis” (J Nat Prod, 2008):
Activity calls are given as the source filed them. The calls are words filed in the database; no cut-off is given here.

Key:
[1] = Antioxidant activity assessed as AAPH radical scavenging activity; format: functional
In short: (§1)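 Oxygen radical absorbance capacity (ORAC) assay. AAPH generates peroxyl radicals, and trolox, the water-soluble vitamin E analogue, serves as reference. Compounds tested at 1 µM.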

[2] = Inhibition of CYP1A in beta-naphthoflavone-stimulated rat […] cells assessed as dealkylation of 3-cyano-7-ethoxycoumarin to 3-cyano-7-hydroxyciumarin; format: ADME, cell-based; settings: for IC50: Rattus norvegicus; for Activity: rat
In short: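 Rat hepatoma H4IIE cells induced with β-naphthoflavone, then homogenised. CYP1A activity measured as dealkylation of 3-cyano-7-ethoxycoumarin to fluorescent 3-cyano-7-hydroxycoumarin, over a dose range. α-Naphthoflavone serves as positive control. IC50 is given as mean ± SD, n = 3.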

[3] = system: [Chlorella] fusca; experiment: Antialgal activity against Chlorella fusca at 1 mg/ml by agar diffusion assay; format: functional, organism-based; settings: Scenedesmus fuscus
In short: (§2)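 Agar diffusion assay with test solution at 1 mg/mL. Organisms: bacteria Bacillus megaterium and Escherichia coli; fungi Microbotryum violaceum, Eurotium rubrum and Mycotypha microspora; green microalga Chlorella fusca.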

[4] = target: Prostaglandin G/H synthase 1 (Homo sapiens) (UniProt P23219); experiment: Inhibition of COX1 at 100 uM
Sequence of Prostaglandin G/H synthase 1 (Homo sapiens) (P23219 whole entry): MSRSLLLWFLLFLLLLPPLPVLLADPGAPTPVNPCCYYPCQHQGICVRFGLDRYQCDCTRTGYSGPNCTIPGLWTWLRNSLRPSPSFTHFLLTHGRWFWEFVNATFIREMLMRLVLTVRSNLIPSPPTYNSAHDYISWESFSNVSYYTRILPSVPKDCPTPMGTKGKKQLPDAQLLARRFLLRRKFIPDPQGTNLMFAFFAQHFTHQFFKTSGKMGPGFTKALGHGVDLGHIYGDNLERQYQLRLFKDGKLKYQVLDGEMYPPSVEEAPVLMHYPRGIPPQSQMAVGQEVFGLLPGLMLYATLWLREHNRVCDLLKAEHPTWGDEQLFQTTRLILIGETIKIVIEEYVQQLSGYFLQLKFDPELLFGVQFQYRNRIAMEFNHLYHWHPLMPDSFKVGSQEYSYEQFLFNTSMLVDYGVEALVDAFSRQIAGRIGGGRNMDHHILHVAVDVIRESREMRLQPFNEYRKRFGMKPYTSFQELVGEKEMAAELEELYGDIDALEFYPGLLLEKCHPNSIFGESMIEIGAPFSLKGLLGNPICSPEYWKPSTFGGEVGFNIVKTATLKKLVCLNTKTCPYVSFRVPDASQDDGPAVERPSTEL
In short: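 COX-1 enzymatic activity used as a marker of tumour promotion. Compounds tested at 100 µM.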

[5] = Antioxidant activity assessed as superoxide anion radical scavenging activity up to 50 uM; format: functional
In short: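 Superoxide anion radicals generated by xanthine oxidase oxidising hypoxanthine to uric acid. Scavenging tested at concentrations up to 50 µM.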

[6] = Cytotoxicity against mouse Hepa-1c1c7 cells by MTT assay; format: cell-based
[7] = system: Radical scavenging activity; experiment: Antioxidant activity assessed as DPPH radical scavenging activity up to 250 uM; format: functional
[8] = system: Aspergillus ruber; experiment: Antifungal activity against Eurotium rubrum at 1 mg/ml by agar diffusion assay; format: functional, organism-based; in short: as §2
[9] = system: Escherichia coli; experiment: Antibacterial activity against Escherichia coli at 1 mg/ml by agar diffusion assay; format: functional, organism-based; in short: as §2
[10] = system: Mycotypha microspora; experiment: Antifungal activity against Mycotypha microspora at 1 mg/ml by agar diffusion assay; format: functional, organism-based; in short: as §2
[11] = target: T1, Quinone oxidoreductase (Mus musculus) (UniProt P47199); experiment: Ratio of compound to sulforaphane level required to double NADPH-quinone reductase activity in mouse Hepa-1c1c7 cells; format: cell-based
T1 sequence (whole entry): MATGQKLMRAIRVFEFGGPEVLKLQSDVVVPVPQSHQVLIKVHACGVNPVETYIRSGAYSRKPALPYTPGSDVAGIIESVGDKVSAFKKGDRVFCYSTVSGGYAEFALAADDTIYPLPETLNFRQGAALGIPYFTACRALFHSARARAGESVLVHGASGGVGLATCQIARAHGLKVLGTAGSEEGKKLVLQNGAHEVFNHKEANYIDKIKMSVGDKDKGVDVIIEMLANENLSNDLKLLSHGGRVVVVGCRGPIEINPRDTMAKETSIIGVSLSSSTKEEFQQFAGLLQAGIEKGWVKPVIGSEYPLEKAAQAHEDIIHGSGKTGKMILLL

[12] = system: Microbotryum violaceum; experiment: Antifungal activity against Microbotryum violaceum at 1 mg/ml by agar diffusion assay; format: functional, organism-based; in short: as §2
[13] = Antioxidant activity assessed as AAPH radical scavenging activity at 1 uM; format: functional; in short: as §1
[14] = target: T2, Aromatase (Homo sapiens, UniProt P11511); experiment: Inhibition of human recombinant aromatase; settings: for Activity: human
T2 sequence (P11511 whole entry): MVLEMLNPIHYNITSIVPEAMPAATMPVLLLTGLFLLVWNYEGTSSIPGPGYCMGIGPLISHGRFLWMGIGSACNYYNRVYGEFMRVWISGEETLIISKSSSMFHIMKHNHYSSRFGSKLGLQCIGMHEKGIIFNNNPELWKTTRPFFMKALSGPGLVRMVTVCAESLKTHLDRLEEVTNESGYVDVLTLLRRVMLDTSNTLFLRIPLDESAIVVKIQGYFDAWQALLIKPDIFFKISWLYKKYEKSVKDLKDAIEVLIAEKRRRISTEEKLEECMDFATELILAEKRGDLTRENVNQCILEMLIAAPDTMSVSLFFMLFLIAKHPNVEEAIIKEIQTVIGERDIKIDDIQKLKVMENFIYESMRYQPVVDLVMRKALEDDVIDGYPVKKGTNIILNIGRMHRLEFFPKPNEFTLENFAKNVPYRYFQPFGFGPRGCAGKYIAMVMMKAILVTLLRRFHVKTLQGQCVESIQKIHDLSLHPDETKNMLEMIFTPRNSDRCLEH
In short: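 Human recombinant CYP19 (aromatase) with O-benzylfluorescein benzyl ester (DBF) as substrate.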

[15] = system: Priestia megaterium; experiment: Antibacterial activity against Bacillus megaterium at 1 mg/ml by agar diffusion assay; format: functional, organism-based; in short: as §2

IC50 [2]	Activity [2]	inhibition [4]	Ratio [11]	IC50 [14]	Activity [14]	Compound	Activity [1]	Activity [3]	Activity [5]	IC50 [6]	Activity [7]	Activity [8]	Activity [9]	Activity [10]	Activity [12]	Activity [13]	Activity [15]
						Cc1c(C)c2c(c(C)c1O)CCC(C)(C(=O)O)O2 (stereo not drawn)	Active										
5.3 µM	Dose-dependent effect	< 50%	100	24.4 µM	Dose-dependent effect	Cc1cc(O)c2c(c1-c1ccc3c(c1O)C(=O)C[C@](C)([C@@H]1OC(=O)C[C@@H]1C)O3)O[C@](C)([C@@H]1OC(=O)C[C@H]1O)CC2=O [MONODICTYOCHROMONE A]		inactive	inactive	> 50 µM	inactive	inactive	inactive	inactive	inactive	Active	inactive
7.5 µM	Dose-dependent effect	< 50%	100	16.5 µM	Dose-dependent effect	Cc1cc2c(c(O)c1-c1ccc3c(c1O)C(=O)C[C@](C)([C@@H]1OC(=O)C[C@@H]1C)O3)C(=O)C[C@@](C)([C@@H]1OC(=O)C[C@H]1O)O2 [MONODICTYOCHROMONE B]		inactive	inactive	> 50 µM	inactive	inactive	inactive	inactive	inactive	Active	inactive
